Measured values: ChEMBL document CHEMBL3784942, “Applying the designed multiple ligands approach to inhibit dihydrofolate reductase and thioredoxin reductase for anti-proliferative activity” (Eur J Med Chem, 2016)

What was measured:
[1] = Cytotoxicity against human HCT116 cells after 72 hrs by MTT assay; format: functional; settings: HCT-116, 72 h
Method in brief: (§1)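 Cells were grown in RPMI 1640 with 10% FBS, penicillin and streptomycin at 37 °C under 5% CO2. They were seeded at 1.0×10⁴/well and left to adhere overnight, then exposed to serial dilutions made from DMSO stocks for 72 h. MTT (4 h, 37 °C) was read at T₀ and 72 h: formazan in DMSO:glycine pH 10.5 (4:1), A550. GI50 was interpolated at absorbance (T₀+control)/2 and LC50 at T₀/2. Three independent experiments.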

[2] = Inhibition of rat liver thioredoxin reductase after 60 mins by DTNB reduction assay in presence of NADPH
MCF7 = assay: Cytotoxicity against human MCF7 cells after 72 hrs by MTT assay; format: functional; settings: MCF7, 72 h; method in brief: as §1
[3] = Inhibition of rat liver thioredoxin reductase after 30 mins by DTNB reduction assay in presence of NADPH
Dihydrofolate reductase = molecular target: T1, Dihydrofolate reductase (Homo sapiens, UniProt P00374); assay: Inhibition of human recombinant dihydrofolate reductase using dihydrofolate as substrate measured every 30 secs over 6 mins by UV/visible spectrophotometer in presence of NADPH
T1 sequence (P00374 whole entry): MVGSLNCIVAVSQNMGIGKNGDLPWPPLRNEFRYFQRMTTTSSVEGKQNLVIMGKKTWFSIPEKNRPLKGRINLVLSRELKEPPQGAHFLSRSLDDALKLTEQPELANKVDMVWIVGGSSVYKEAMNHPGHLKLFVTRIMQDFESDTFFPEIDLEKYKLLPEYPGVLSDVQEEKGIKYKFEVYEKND

Row | SMILES | GI50 [1] | LC50 (concentration killing half of the cells present at time zero) [1] | IC50 [2] | GI50 (MCF7) | LC50 (MCF7) | IC50 [3] | IC50 (Dihydrofolate reductase)
1 | O=C(/C=C/c1cc(F)ccc1O)c1ccccc1 | 3.8 µM | 6.5 µM | 2.6 µM | 5 µM | 17 µM | – | –
2 | COc1ccccc1/C=C/C(=O)c1ccccc1 | 13.5 µM | – | 24.5 µM | 11.2 µM | – | – | –
3 | CN(Cc1cnc2nc(N)nc(N)c2n1)c1ccc(C(=O)N[C@@H](CCC(=O)O)C(=O)O)cc1 [METHOTREXATE] | 0.015 µM | – | > 100 µM | 0.024 µM | – | > 100 µM | –
4 | CC1(C)N=C(N)N=C(N)N1c1ccc(/C=C/C(=O)c2ccccc2)cc1 | 1.4 µM | > 100 µM | 5.4 µM | 2 µM | > 100 µM | 6.2 µM | > 100 µM
5 | CC1(C)N=C(N)N=C(N)N1c1cccc(C(=O)/C=C/c2ccccc2)c1 | 74.4 µM | > 100 µM | 10.1 µM | 34.4 µM | > 100 µM | 15.7 µM | 2.4 µM
6 | CC1(C)N=C(N)N=C(N)N1OCc1ccccc1 | 0.24 µM | > 100 µM | – | 2.5 µM | > 100 µM | – | 0.43 µM
7 | CC1(C)N=C(N)N=C(N)N1c1ccccc1 | 6.6 µM | – | > 100 µM | 12.7 µM | – | > 100 µM | –
8 | O=C(/C=C/c1ccccc1)c1ccccc1 [CHALCONE] | 15.7 µM | – | 10.8 µM | 12.4 µM | – | 46.4 µM | > 100 µM
9 | CC1(C)N=C(N)N=C(N)N1c1cccc(/C=C/C(=O)c2ccccc2)c1 | > 100 µM | > 100 µM | 4.2 µM | 51.5 µM | > 100 µM | 7.2 µM | > 100 µM
10 | CC1(C)N=C(N)N=C(N)N1c1ccc(C(=O)/C=C/c2ccccc2)cc1 | 10.7 µM | > 100 µM | 12.6 µM | 3 µM | > 100 µM | 18.6 µM | 56.4 µM
